In ChEMBL document CHEMBL1138398, “Design and synthesis of novel bis(L-amino acid) ester prodrugs of 9-[2-(phosphonomethoxy)ethyl]adenine (PMEA) with improved anti-HBV activity” (Bioorg Med Chem Lett, 2007):

Experiments:
HepG2 = test: Cytotoxicity against HepG2 2.2.15 cells; assay type: functional; conditions: Homo sapiens
Method in brief: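 HepG2 2.2.15 cells exposed to compound; CC50 defined as the concentration causing 50% extinction of the cells.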

[1] = Selectivity index, ratio of CC50 for HepG2 2.2.15 cells to EC50 for HBV; assay type: functional
Method in brief: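 In HepG2 2.2.15 cells: SI calculated as CC50 (50% extinction of the cells) divided by EC50 (50% inhibition of cytoplasmic HBV-DNA synthesis).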

Hepatitis B virus = test: Antiviral activity against HBV assessed as inhibition of cytoplasmic HBV-DNA synthesis; assay type: functional, organism-based
Method in brief: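 Run in HepG2 2.2.15 cells; EC50 taken as the concentration giving 50% inhibition of cytoplasmic HBV-DNA synthesis.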

[2] = Metabolic stability assessed as half life in human plasma; assay type: ADME, cell-free

SMILES	CC50 (HepG2)	Ratio CC50/EC50 [1]	EC50 (Hepatitis B virus)	half-life [2]
CC(C)C[C@H](N)C(=O)SCCOP(=O)(COCCn1cnc2c(N)ncnc21)OCCSC(=O)[C@@H](N)CC(C)C.Cl	3410 µM	16129	0.211 µM	–
CC(C)[C@H](N)C(=O)OCOP(=O)(COCCn1cnc2c(N)ncnc21)OCOC(=O)[C@@H](N)C(C)C.Cl	3380 µM	11094	0.304 µM	–
Cl.Nc1ncnc2c1ncn2CCOCP(=O)(OCCOC(=O)[C@@H](N)Cc1ccccc1)OCCOC(=O)[C@@H](N)Cc1ccccc1	2590 µM	8354	0.311 µM	0.25 h
CC(C)(C)C(=O)OCOP(=O)(COCCn1cnc2c(N)ncnc21)OCOC(=O)C(C)(C)C.Cl	540 µM	1044	0.517 µM	0.75 h
Cl.Nc1ccn([C@@H]2CS[C@H](CO)O2)c(=O)n1	230 µM	2850	0.0807 µM	–
CC(C)[C@H](N)C(=O)OCCOP(=O)(COCCn1cnc2c(N)ncnc21)OCCOC(=O)[C@@H](N)C(C)C.Cl	2590 µM	1974	1.31 µM	2 h
Cl.Nc1ncnc2c1ncn2CCOCP(=O)(OCOC(=O)[C@@H](N)Cc1ccccc1)OCOC(=O)[C@@H](N)Cc1ccccc1	–	23312	0.659 µM	–
CC(C)[C@H](N)C(=O)SCCOP(=O)(COCCn1cnc2c(N)ncnc21)OCCSC(=O)[C@@H](N)C(C)C.Cl	–	38167	0.752 µM	–
C[C@H](N)C(=O)OCCOP(=O)(COCCn1cnc2c(N)ncnc21)OCCOC(=O)[C@H](C)N.Cl	1840 µM	146	12.5 µM	–
CC(C)C[C@H](N)C(=O)OCOP(=O)(COCCn1cnc2c(N)ncnc21)OCOC(=O)[C@@H](N)CC(C)C.Cl	8560 µM	25111	0.341 µM	–
CC(C)C[C@H](N)C(=O)OCCOP(=O)(COCCn1cnc2c(N)ncnc21)OCCOC(=O)[C@@H](N)CC(C)C.Cl	6640 µM	69523	0.0952 µM	4.5 h
Cl.Nc1ncnc2c1ncn2CCOCP(=O)(OCCSC(=O)[C@@H](N)Cc1ccccc1)OCCSC(=O)[C@@H](N)Cc1ccccc1	–	52727	0.208 µM	–
C[C@H](N)C(=O)SCCOP(=O)(COCCn1cnc2c(N)ncnc21)OCCSC(=O)[C@H](C)N.Cl	2420 µM	1548	1.56 µM	–
Cl.NCC(=O)SCCOP(=O)(COCCn1cnc2c(N)ncnc21)OCCSC(=O)CN	259 µM	25	10.2 µM	–
